Assay results reported in article PMC3712066 (Diabetes, 2013).

Key:
[1] = tested on: rats with streptozotocin-induced diabetes mellitus (STZ-DM); assay: Electroretinography; format: in vivo, Sprague-Dawley rats; settings: diabetic rats, SST eye drops 10 mg/mL once daily; scotopic
Summary of the method: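 Scotopic ERG was recorded in both eyes before treatment and on day 14, after at least 1 h dark adaptation. Rats were under isoflurane with 0.5% proparacaine topically. b-wave amplitude and implicit time were measured to ISCEV definitions after scotopic flash (0 db). Animals were STZ-diabetic rats on daily 10 mg/mL drops or saline vehicle. Paired t test within group; means ± SD.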

[2] = tested on: rats with streptozotocin-induced diabetes mellitus (STZ-DM); assay: Assessment of glial activation; format: in vivo, Sprague-Dawley rats; settings: dose-response; SST eye drops 0.5 mg/mL compared with 2 or 10 mg/mL
Summary of the method: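 Male Sprague-Dawley rats made diabetic with STZ 60 mg/kg i.v. (glucose above 250 mg/dL). One drop daily for 14 days, plus one ~1 h before necropsy; saline vehicle; dose-response at 10, 2, 0.5 mg/mL. Paraffin retinal sections blocked in PBS/1% BSA/0.05% Triton X-100. Rabbit anti-GFAP 1:100, 36 h at 4C; Alexa Fluor 568 secondary. Scored 0–5 by GFAP extent, endfeet/GCL to ONL.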

[3] = tested on: AMPA-induced neurotoxicity; settings: intravitreal administration; cited from earlier work
[4] = tested on: FasL, caspase-8, Bid, active caspase-3, BclxL; assay: Proapoptotic and survival signaling in neuroretina; format: in vivo, Sprague-Dawley rats; settings: neuroretina of diabetic rats; SST eye drops 10 mg/mL; Western blot
Summary of the method: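 Neuroretina protein extracts were Western blotted for FasL, caspase-8, Bid, Bim, BclxL and active caspase-3, with α-tubulin as loading control. Autoradiograms were quantified by scanning densitometry as arbitrary units, means ± SD. Tissue came from STZ-diabetic rats given daily 10 mg/mL drops or saline vehicle for 14 days, and from nondiabetic controls.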

[5] = Ophthalmological examinations; format: in vivo, Sprague-Dawley rats; settings: SST eye drops 10 mg/mL, 20 µL once daily; baseline and follow-up (days 7 and 13)
Summary of the method: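 All animals had slit lamp biomicroscopy, indirect ophthalmoscopy and intraocular pressure measurement at baseline and on days 7 and 13 posttreatment. Groups were nondiabetic controls on vehicle, and STZ-diabetic (60 mg/kg i.v.) male Sprague-Dawley rats on once-daily drops of test compound (10 mg/mL) or 0.9% NaCl vehicle.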

[6] = tested on: glutamate/aspartate transporter (GLAST); assay: GLAST expression in retina; format: in vivo, Sprague-Dawley rats; settings: diabetic rats treated with SST eye drops 10 mg/mL
Summary of the method: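 GLAST mRNA by real-time PCR, normalized to β-actin (relative quantification). For protein, paraffin retinal sections were retrieved in 10 mmol/L sodium citrate pH 6.0 and blocked 1 h at room temperature in 2% BSA/0.05% Tween PBS. They were probed with anti-GLAST 1:200, then Alexa Fluor 488 anti-rabbit (1 h), with DAPI. Fluorescence intensity was quantified as for GFAP. Rats were STZ-diabetic on daily drops or saline.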

[7] = tested on: rats with streptozotocin-induced diabetes mellitus (STZ-DM); assay: Assessment of retinal apoptosis; format: in vivo, Sprague-Dawley rats; settings: TUNEL; SST eye drops 10 mg/mL once daily, 15 days

## Somatostatin [SST]
[1]
  b-wave amplitude, day 14 vs day −1: no reduction of b-wave amplitude was observed
  b-wave implicit time, day 14 vs day −1: did not increase
[2]
  effect in preventing glial activation and apoptosis: significantly lower than that obtained using either 2 or 10 mg/mL
[3]
  protection of the retina from AMPA-induced neurotoxicity: protects the retina from AMPA-induced neurotoxicity
[4]
  BclxL expression: greatly improved
[5]
  differences in the cornea, pupil size, or intraocular pressure among groups: No significant differences
[6]
  diabetes-induced downregulation of GLAST gene and protein expression: this downregulation was prevented
[6]; immunofluorescence
  GLAST protein levels in comparison with nondiabetic rats: even increased
[7]
  ratio of apoptosis in all retinal layers vs diabetic rats treated with placebo: significantly lower
